According to ChEMBL document CHEMBL1955718, “Discovery of new orally effective analgesic and anti-inflammatory hybrid furoxanyl N-acylhydrazone derivatives” (Bioorg Med Chem, 2012):

Key:
[1] = Cytotoxicity against mouse […] cells after 48 hrs by MTT assay; format: cell-based
In short: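 J774 macrophages in DMEM (4 mM L-glutamine, 10% heat-inactivated FBS) were seeded at 1 × 10^5 cells/well and grown for 48 h at 37 °C, 5% CO2. They were then exposed to compounds at 25–400 µM for 48 h. MTT (0.1 mg/mL final) was added for 3 h, formazan was dissolved in DMSO/glycine buffer pH 10.5, and absorbance was read at 560 nm to give an IC50.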

[2] = tested on: Rattus norvegicus; assay: Antiinflammatory activity in albino rat assessed as inhibition of carrageenan-induced paw edema at 100 umol/kg, po administered 1 hr before carrageenan challenge measured after 3 hrs by plethysmometric analysis relative to control; format: functional
In short: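 Albino rats of both sexes (150–200 g) were dosed orally as a suspension in 1% Tween 80 in saline, with vehicle controls. After 1 h, 0.1 mL 1% carrageenan or saline was injected subplantar. Paw volume was read by glass plethysmometer at 3 h. Edema = carrageenan-paw minus saline-paw volume; % inhibition vs vehicle; Student t-test.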

[3] = tested on: HT-29; assay: Inhibition of TNFalpha-induced NF-kappaB activation expressed in human HT-29 cells coexpressing hrGFP at 100 uM after 24 hrs by propidium iodide staining-based flow cytometric analysis relative to control; format: cell-based
In short: (§1)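 HT-29 cells stably expressing NF-κB-driven hrGFP given compound (DMSO <0.5%) for 2 h at the maximum non-cytotoxic concentration, then TNF-α at 3 ng/mL final for 18–24 h. Cells trypsinised and stained with propidium iodide; 5000 events gated on FSC/SSC. The %GFP-positive among PI-excluding live cells is normalised to TNF-α/DMSO control, ± SD.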

[4] = tested on: Mus musculus; assay: Analgesic activity in albino mouse assessed as inhibition of acetic acid-induced abdominal constriction at 100 umol/kg, po administered 1 hr before acetic acid challenge measured after 60 mins relative to control; format: functional; details: Abdomen
In short: (§2)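 Albino mice of both sexes (18–23 g) were dosed orally as a suspension in 5% arabic gum in saline, with vehicle controls. After 1 h they received 0.6% acetic acid ip (0.1 mL/10 g). Constrictions were counted for 20 min starting 10 min after injection. Data are % inhibition vs vehicle, mean ± SEM, Student t-test.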

[5] = Inhibition of soybean lipoxygenase using arachidonic acid as substrate; set-up: species or system Glycine max
In short: (§3)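 Soybean 15-lipoxygenase kit assay, arachidonic acid substrate, H2O2 as lipoxygenating agent in 0.1 M Tris-HCl pH 7.4. Single-point screen at 50 µM. IC50 found by varying concentration over 10–100 µM. Quercetin at 4 µM as positive control; duplicate means; Student t-test.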

[6] = tested on: HT-29; assay: Pro-inflammatory activity in NFkappaB-GFP transfected human HT-29 cells at 25 to 400 uM after 24 hrs by propidium iodide staining-based flow cytometric analysis; format: ADME, cell-based; details: ht-29, 24 h
In short: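 Reporter HT-29-NF-κB-hrGFP cells given compound alone, without TNF-α, for 18–24 h at 37 °C after the same 2 h pre-incubation. GFP-positive live (propidium iodide-excluding) cells counted by flow cytometry; IL-8 in supernatant measured by bead-based flow cytometry.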

[7] = tested on: HT-29; assay: Inhibition of NF-kappaB activation expressed in human HT-29 cells assessed as inhibition of TNFalpha-stimulated IL8 release at 100 uM after 24 hrs by flow cytometric analysis relative to control; format: cell-based
In short: (§4)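 Reporter HT-29-NF-κB-hrGFP cells pretreated 2 h with compound (DMSO <0.5%) at the highest concentration with 100% survival, then stimulated with TNF-α (3 ng/mL final) for 18–24 h at 37 °C. IL-8 in clarified supernatant measured by flow cytometric bead assay (500 events). Expressed as % of TNF-α/DMSO control ± SD; thalidomide as reference.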

[8] = tested on: Glycine max; assay: Inhibition of soybean lipoxygenase using arachidonic acid as substrate at 50 uM; in short: as §3
[9] = Cytotoxicity against human HT-29 cells expressing NF-kappaB-hrGFP assessed as highest non-cytotoxic dose for 100% cell survival after 24 hrs by MTT assay; format: cell-based; details: read-out: Activity
In short: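 HT-29 cells stably carrying pNF-κB-hrGFP, seeded at 0.5 × 10^6/mL in DMEM with 10% FBS, grown 24 h at 37 °C, 5% CO2. Compounds added in DMSO (<0.5% v/v final) at 12.5–400 µM for 24 h. Viability by MTT reduction (2 h), formazan dissolved in DMSO/glycine buffer, read at 560 nm.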

[10] = tested on: HT-29; assay: Inhibition of TNF-alpha-induced NFkappaB activation expressed in human HT-29 cells coexpressing hrGFP at 50 uM after 24 hrs by propidium iodide staining-based flow cytometric analysis relative to control; format: cell-based; in short: as §1
[11] = tested on: HT-29; assay: Inhibition of NF-kappaB activation expressed in human HT-29 cells assessed as inhibition of TNFalpha-stimulated IL8 release at 50 uM after 24 hrs by flow cytometric analysis relative to control; format: cell-based; in short: as §4
[12] = Induction of NO release in 0.1 M Tris-HCl and 0.1 mM DTPA at pH 8.3 measured for 20 mins in presence of cysteine; format: physicochemical; details: buffer, pH 8.3, 20 min
In short: (§5)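 Electrochemical NO detection with an ISO-NOP sensor. Compounds in DMSO added to 0.1 M Tris-HCl, 0.1 mM DTPA at pH 7.4 or 8.3. Cysteine (300 or 100 µM) added and NO recorded for 20 min at 25 or 37 °C; compound:Cys ratio 1:1 at 25 °C, with 3:1 and 37 °C runs also made.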

[13] = tested on: HT-29; assay: Inhibition of TNFalpha-induced NF-kappaB activation expressed in human HT-29 cells coexpressing hrGFP at 400 uM after 24 hrs by propidium iodide staining-based flow cytometric analysis relative to control; format: cell-based; in short: as §1
[14] = tested on: HT-29; assay: Inhibition of NF-kappaB activation expressed in human HT-29 cells assessed as inhibition of TNFalpha-stimulated IL8 release at 400 uM after 24 hrs by flow cytometric analysis relative to control; format: cell-based; in short: as §4
[15] = Induction of NO release in 0.1 M Tris-HCl and 0.1 mM DTPA at pH 7.4 measured for 20 mins in presence of cysteine; format: physicochemical; details: buffer, pH 7.4, 20 min; in short: as §5
[16] = tested on: Mus musculus; assay: Analgesic activity in albino mouse assessed as inhibition of acetic acid-induced abdominal constriction at 100 umol/kg, po administered 1 hr before acetic acid challenge measured after 30 mins relative to control; format: functional; details: Abdomen; in short: as §2

SMILES	IC50 [1] [µM]	inhibition in vivo at 100 µmol/kg [2] [%]	NF-kappaB activity (% of TNF-alpha control) [3] [%]	inhibition in vivo at 100 µmol/kg [4] [%]	IC50 [5] [µM]	Activity [6]	inhibition [7] [%]	inhibition [8] [%]	MNTC at 24 h [9] [µM]	NF-kappaB activation (% of TNF-alpha control) [10] [%]	inhibition [11] [%]	Activity [12] [nM/min]	NF-kappaB activity (GFP-positive cells), % of TNF-alpha control [13] [%]	inhibition [14] [%]	Activity [15] [nM/min]	inhibition in vivo at 100 µmol/kg [16] [%]
Cc1c(/C=N/NC(=O)c2no[n+]([O-])c2C)no[n+]1[O-]	> 400	10	127	14	50	Non-toxic	65	55	100	–	–	–	–	–	–	–
O=C(O)c1ccc(/C=N/NC(=O)c2c(-c3ccccc3)no[n+]2[O-])cc1	> 300	–	–	–	50	Non-toxic	–	53	50	115	114	0	–	–	–	–
Cc1c(C(=O)N/N=C/c2ccc3c(c2)OCO3)no[n+]1[O-]	> 400	–	97	–	–	Non-toxic	98	–	100	–	–	–	–	–	–	–
Cc1c(C(=O)N/N=C/c2ccco2)no[n+]1[O-]	> 400	–	99	–	–	Non-toxic	82	0	100	–	–	–	–	–	–	–
O=C(N/N=C/c1ccc2no[n+]([O-])c2c1)c1ccc2c(c1)OCO2	141	–	–	–	50	Non-toxic	–	55	400	–	–	0	87	64	–	–
Cc1c(C(=O)N/N=C/c2ccc3no[n+]([O-])c3c2)no[n+]1[O-]	> 400	–	–	–	–	Non-toxic	–	–	400	–	–	–	121	68	–	–
Cc1c(/C=N/NC(=O)c2cnn(-c3ccccc3)c2)no[n+]1[O-] (mixture of isomers)	295	–	80	–	–	Non-toxic	–	0	100	–	–	–	–	–	–	–
Cc1c(C(=O)N/N=C/c2ccc([N+](=O)[O-])s2)no[n+]1[O-]	68	–	111	–	–	Non-toxic	–	–	100	–	–	–	–	–	–	–
Cc1nc2ccccn2c1C(=O)N/N=C/c1no[n+]([O-])c1C	> 400	–	–	–	–	Non-toxic	–	–	400	–	–	–	120	77	–	–
O=C(N/N=C/c1ccc2no[n+]([O-])c2c1)c1cnn(-c2ccccc2)c1	37	–	–	–	–	Non-toxic	–	–	–	–	–	–	–	–	–	–
O=C(N/N=C/c1c(-c2ccccc2)no[n+]1[O-])c1cnn(-c2ccccc2)c1	42	–	–	–	–	Non-toxic	–	–	400	–	–	–	105	–	–	–
Cc1c(C(=O)N/N=C/c2ccc(Br)cc2)no[n+]1[O-]	162	0	126	23	–	Non-toxic	61	0	100	–	–	–	–	–	–	–
Cc1nc2ccccn2c1C(=O)N/N=C/c1ccc2no[n+]([O-])c2c1	> 400	–	–	–	–	Non-toxic	–	–	400	–	–	–	104	76	–	–
Cc1nc2ccccn2c1C(=O)NN	> 400	–	–	–	–	Non-toxic	–	–	50	111	–	–	–	–	–	–
Cc1c(C(=O)N/N=C/c2c(-c3ccccc3)no[n+]2[O-])no[n+]1[O-]	> 400	–	122	–	–	Non-toxic	77	–	100	–	–	–	–	–	–	–
Cc1nc2ccccn2c1C(=O)N/N=C/c1c(-c2ccccc2)no[n+]1[O-]	56	18	–	14	–	Non-toxic	–	0	400	–	–	0	32	38	0	2
Cc1c(/C=N/NC(=O)c2ccc3c(c2)OCO3)no[n+]1[O-]	132	–	–	–	–	Non-toxic	–	–	400	–	–	–	102	106	–	–
COc1ccc(/C=N/NC(=O)c2no[n+]([O-])c2C)cc1OC	> 400	4	–	17	–	Non-toxic	–	0	400	–	–	–	120	68	–	–
COc1ccc(/C=N/NC(=O)c2no[n+]([O-])c2C)cc1O	> 400	–	–	–	–	Non-toxic	–	58	400	–	–	–	117	59	–	–
Cc1c(C(=O)N/N=C/c2ccc(C(F)(F)F)cc2)no[n+]1[O-]	> 400	–	–	–	50	Non-toxic	–	55	400	–	–	–	55	–	–	–
Cc1c(C(=O)N/N=C/c2cccs2)no[n+]1[O-]	> 400	0	122	14	> 100	Non-toxic	75	10	100	–	–	–	–	–	–	–
COc1cc(/C=N/NC(=O)c2no[n+]([O-])c2C)ccc1O	> 400	–	149	–	–	Non-toxic	77	1	100	–	–	0	–	–	–	–
NNC(=O)c1ccc2c(c1)OCO2	> 400	–	–	–	–	Non-toxic	–	–	50	118	–	–	–	–	–	–
Cc1c(C(=O)N/N=C/c2ccc([N+](=O)[O-])o2)no[n+]1[O-]	96	14	136	13	–	Non-toxic	48	–	100	–	–	–	–	–	–	–
